# Assay results published in ChEMBL document CHEMBL4725431, “Harmaline Analogs as Substrate-Selective Cyclooxygenase-2 Inhibitors” (ACS Med Chem Lett, 2020).
# pIC50: −log10 of the molar value.
# Legend:
# [1] = molecular target: T1, Prostaglandin G/H synthase 2 (Mus musculus, UniProt Q05769); assay: Inhibition of mouse COX2 using [1-14C]AA as substrate preincubated for 20 mins followed by substrate addition and measured for 30 sec by thin layer chromatography analysis
# T1 sequence (Q05769 whole entry): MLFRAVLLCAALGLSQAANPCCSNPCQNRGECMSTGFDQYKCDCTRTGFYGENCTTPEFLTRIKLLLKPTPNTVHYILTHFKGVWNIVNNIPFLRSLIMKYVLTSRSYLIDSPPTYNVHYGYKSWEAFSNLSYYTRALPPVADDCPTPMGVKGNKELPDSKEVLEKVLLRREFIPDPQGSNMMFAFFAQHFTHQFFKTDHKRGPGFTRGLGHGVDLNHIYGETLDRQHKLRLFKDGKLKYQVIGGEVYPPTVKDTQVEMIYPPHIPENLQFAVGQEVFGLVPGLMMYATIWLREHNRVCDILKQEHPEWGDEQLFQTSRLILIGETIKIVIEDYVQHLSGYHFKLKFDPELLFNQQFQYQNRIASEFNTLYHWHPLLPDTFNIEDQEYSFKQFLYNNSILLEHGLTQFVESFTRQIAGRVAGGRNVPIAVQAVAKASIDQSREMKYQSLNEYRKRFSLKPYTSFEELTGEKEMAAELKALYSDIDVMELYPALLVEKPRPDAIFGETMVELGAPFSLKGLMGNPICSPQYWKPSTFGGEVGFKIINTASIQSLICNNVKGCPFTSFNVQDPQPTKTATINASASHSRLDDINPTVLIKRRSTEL
# Summary of the method: (§1)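 Purified enzyme (murine COX-2 at 63 nM, ovine COX-1 at 22.5 nM), hematin-reconstituted, in 100 mM Tris-HCl pH 8.0 with 500 μM phenol. Several inhibitor concentrations or DMSO vehicle preincubated 20 min, then [1-14C]AA 5 μM added at 37 °C for 30 s. Stopped by ether/methanol/citrate pH 4.0 extraction. Radiolabelled PGs separated on TLC and quantified by radioactivity scanning. Run in triplicate.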
# [2] = molecular target: T1, Prostaglandin G/H synthase 2; assay: Inhibition of mouse COX2 using 2-arachidonylglycerol as substrate preincubated for 3 mins followed by substrate addition and measured for 30 sec by LC/MS analysis
# Summary of the method: (§2)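 Purified murine COX-2 (40 nM in footnote; 50 nM in methods) with 100 nM heme and 1 μM PPHP in 50 mM Tris-HCl pH 8.0, 0.5 mM phenol, 5% DMSO final. Five inhibitor concentrations up to 1 μM plus solvent control. Substrate (AA or 2-AG, 5 μM) added at 37 °C for 30 s. Quenched with solvent containing PGE2-d4/PGE2G-d5. Products measured by LC-MS/MS SRM.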
# [3] = molecular target: T2, Prostaglandin G/H synthase 1 (Ovis aries, UniProt P05979); assay: Inhibition of ovine COX1 using [1-14C]AA as substrate preincubated for 20 mins followed by substrate addition and measured for 30 sec by thin layer chromatography analysis; summary of the method: as §1
# T2 sequence (P05979 whole entry): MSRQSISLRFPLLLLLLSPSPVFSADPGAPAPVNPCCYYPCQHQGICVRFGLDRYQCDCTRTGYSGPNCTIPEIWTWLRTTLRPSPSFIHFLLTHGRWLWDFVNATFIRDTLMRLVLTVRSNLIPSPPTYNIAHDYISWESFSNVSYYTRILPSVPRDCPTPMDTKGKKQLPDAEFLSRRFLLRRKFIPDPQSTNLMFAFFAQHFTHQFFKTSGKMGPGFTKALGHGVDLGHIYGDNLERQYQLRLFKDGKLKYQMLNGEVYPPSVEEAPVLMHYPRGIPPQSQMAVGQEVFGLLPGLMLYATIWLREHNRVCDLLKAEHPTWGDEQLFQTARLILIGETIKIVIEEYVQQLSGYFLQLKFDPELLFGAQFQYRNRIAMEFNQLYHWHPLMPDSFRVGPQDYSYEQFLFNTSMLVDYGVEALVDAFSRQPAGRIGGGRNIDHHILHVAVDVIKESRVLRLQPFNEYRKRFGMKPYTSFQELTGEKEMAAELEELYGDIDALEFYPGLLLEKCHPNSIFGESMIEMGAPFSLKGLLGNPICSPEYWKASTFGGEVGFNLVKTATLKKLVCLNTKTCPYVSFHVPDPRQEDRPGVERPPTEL
# [4] = molecular target: T1, Prostaglandin G/H synthase 2; assay: Inhibition of mouse COX2 using arachidonic acid as substrate preincubated for 3 mins followed by substrate addition and measured for 30 sec by LC/MS analysis; summary of the method: as §2
SMILES,pIC50 [1],pIC50 [2],pIC50 [3],pIC50 [4]
COc1ccc2c(c1)c1c(n2Cc2ccc(Cl)cc2)C(C)=NCC1,5.68,< 6.00,< 5.40,< 6.00
COc1cccc2[nH]c3c(c12)CCN=C3C,< 5.40,< 6.00,< 5.40,< 6.00
COc1ccc2[nH]c3c(c2c1)CCN=C3C,< 5.40,< 6.00,< 5.40,< 6.00
